The results in this text go back to ChEMBL document CHEMBL1148748, “Synthesis of specific bivalent probes that functionally interact with 5-HT(4) receptor dimers” (J Med Chem, 2007).

Assay [1] concerns the target T1, 5-hydroxytryptamine receptor 4 (Homo sapiens, UniProt Q13639). The experiment in a line: Agonist activity at human 5HT4e receptor expressed in C6 cells assessed as cAMP accumulation relative to 5HT. It counts as functional, cell-based. Also noted: concentration or dose not given beside the values. An outline of the steps: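 C6 glial cells stably expressing h5-HT4(e), serum-starved 4 h, preincubated 15 min with 5 mM theophylline plus 10 µM pargyline, then compound with or without 5-HT (1 µM) 15 min at 37 °C; stopped with ice-cold 20% perchloric acid, neutralized; cAMP by radioimmunoassay; expressed as % of 5-HT response; two experiments in triplicate.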
(Changes in cAMP serve as a functional read-out for many G protein-coupled receptors.)

The target in assay [2] is T1, 5-hydroxytryptamine receptor 4. Briefly: Displacement of [3H]GR-113808 from human 5HT4e receptor expressed in C6 cells. Type of assay: cell-based. (Displacement assays read how much labelled ligand stays bound in the presence of the test substance.)
For assay [3] the target is unchanged. The experiment in a line: Activity at 5HT4 receptor fused with RLuc and YFP fusion proteins expressed in CHO cells by BRET dimerization assay relative to control. It counts as functional, cell-based. Details: concentration or dose not given beside the values. Put shortly: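 CHO cells transiently cotransfected (Jet-PEI, 8 µg DNA per 100 mm dish) with C-terminal 5-HT4R-RLuc and 5-HT4R-YFP at equimolar amounts; membrane preparations incubated with ligand (1 µM, or dose-response) at 25 °C; coelenterazine h 5 µM final; 530/485 nm emission ratio minus RLuc-alone ratio gives BRET, in mBU; % of control; three experiments in duplicate.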
In general terms: In BRET a luciferase serves as donor, and the signal depends on an acceptor being close.

For assay [4] the target is unchanged. Briefly: Binding affinity to YFP fused 5HT4 receptor expressed in CHO cells. Type of assay: cell-based.
Assay [5] has the same target. Briefly: Binding affinity to Rluc fused 5HT4 receptor expressed in CHO cells. Type of assay: cell-based.

T1 sequence (Q13639 whole entry): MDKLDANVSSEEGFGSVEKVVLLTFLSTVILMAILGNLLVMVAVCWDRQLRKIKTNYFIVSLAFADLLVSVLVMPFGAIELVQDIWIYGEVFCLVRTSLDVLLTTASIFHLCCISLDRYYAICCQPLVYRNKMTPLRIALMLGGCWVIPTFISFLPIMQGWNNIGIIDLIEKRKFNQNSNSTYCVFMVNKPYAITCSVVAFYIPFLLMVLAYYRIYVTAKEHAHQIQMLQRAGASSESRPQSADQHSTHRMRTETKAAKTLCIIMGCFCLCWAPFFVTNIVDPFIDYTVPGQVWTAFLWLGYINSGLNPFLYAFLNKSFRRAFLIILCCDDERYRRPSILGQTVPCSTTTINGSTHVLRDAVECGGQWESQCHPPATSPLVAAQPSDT

The Ki is a measure of affinity in units of concentration, obtained from inhibition or displacement. Regarding `COc1cc(N)c(Cl)cc1C(=O)OCCN1CCC(CNC(=O)CN(CCCc2ccc(CCCN(CC(=O)NCC3CCN(CCOC(=O)c4cc(Cl)c(N)cc4OC)CC3)C(=O)OC(C)(C)C)cc2)C(=O)OC(C)(C)C)CC1`, the Activity is 18% in assay [1] and 114% in assay [3]. The same compound had an inhibition constant Ki in assay [2] of 19 nM.

`COc1cc(N)c(Cl)cc1C(=O)OCCN1CCC(CNC(=O)CCCN(CC#Cc2cccc(C#CCN(CCCC(=O)NCC3CCN(CCOC(=O)c4cc(Cl)c(N)cc4OC)CC3)C(=O)OC(C)(C)C)c2)C(=O)OC(C)(C)C)CC1`: the Activity turned out to be 6% in assay [1] and 108% in assay [3]. In assay [2], this compound gave an inhibitory constant (Ki) of 40 nM.

As to `COc1cc(N)c(Cl)cc1C(=O)OCCN1CCC(NC(=O)CCCCCCCCCCN(CCCCCCCCCCC(=O)NC2CCN(CCOC(=O)c3cc(Cl)c(N)cc3OC)CC2)CC(=O)NCC2CCNCC2)CC1`, the Activity worked out at 10% in assay [1] and 114% in assay [3].

Regarding `Cn1cc(C(=O)OCC2CCN(CCNS(C)(=O)=O)CC2)c2ccccc21`, the Activity in assay [1] came out at 1%; in assay [3] it was 99%. The compound also showed a Ki in assay [4] of 0.7 nM.

On to `COc1cc(N)c(Cl)cc1C(=O)OCCN1CCC(CNC(=O)CN(CC#Cc2ccc(C#CCN(CC(=O)NCC3CCN(CCOC(=O)c4cc(Cl)c(N)cc4OC)CC3)C(=O)OC(C)(C)C)cc2)C(=O)OC(C)(C)C)CC1`, for which the results for the Activity in assay [1] and in assay [3] were 49% and 107%, respectively. In assay [2], this compound came in with a Ki of 44 nM.

Regarding `COc1cc(N)c(Cl)cc1C(=O)OCCN1CCC(NC(=O)CCCCCNC(=O)C2CCN(CCOC(=O)c3cc(Cl)c(N)cc3OC)CC2)CC1`, the Activity amounted to 46% in assay [1] and 108% in assay [3]. Further, in assay [2], the Ki was found to be 7 nM.

Regarding `COc1cc(N)c(Cl)cc1C(=O)OCCN1CCC(NC(=O)CCCN(CC#Cc2cccc(C#CCN(CCCC(=O)NC3CCN(CCOC(=O)c4cc(Cl)c(N)cc4OC)CC3)C(=O)OC(C)(C)C)c2)C(=O)OC(C)(C)C)CC1`, the Activity in assay [1] was determined as 8%; in assay [3] it was 109%. The compound further yielded an inhibition constant Ki in assay [2] of 8 nM.

In the case of `COc1cc(N)c(Cl)cc1C(=O)OCCN1CCC(NC(=O)CCCN(CCCc2ccc(CCCN(CCCC(=O)NC3CCCCC3)C(=O)OC(C)(C)C)cc2)C(=O)OC(C)(C)C)CC1`, the Activity amounted to 17% in assay [1] and 105% in assay [3]. Moreover, the inhibitory constant (Ki) in assay [2] is 34 nM.

As to `COc1cc(N)c(Cl)cc1C(=O)OCCN1CCC(CNC(=O)CCCN(CCCc2cccc(CCCN(CCCC(=O)NCC3CCN(CCOC(=O)c4cc(Cl)c(N)cc4OC)CC3)C(=O)OC(C)(C)C)c2)C(=O)OC(C)(C)C)CC1`, the Activity in assay [1] was determined as 5%; in assay [3], 108%. Also, the Ki in assay [2] worked out at 23 nM.

As to `COc1cc(N)c(Cl)cc1C(=O)OCCN1CCC(NC(=O)CCCN(CCCc2ccc(CCCN(CCCC(=O)NC3CCN(CCOC(=O)c4cc(Cl)c(N)cc4OC)CC3)C(=O)OC(C)(C)C)cc2)C(=O)OC(C)(C)C)CC1`, the Activity in assay [1] came out at 21%; in assay [3], 118%. Also, the inhibition constant (Ki) was found to be 12 nM in assay [2], 10 nM in assay [5] and 10 nM in assay [4].

Consider `COc1cc(N)c(Cl)cc1C(=O)OCCN1CCC(NC(=O)CCCN(CC#Cc2ccc(C#CCN(CCCC(=O)NC3CCN(CCOC(=O)c4cc(Cl)c(N)cc4OC)CC3)C(=O)OC(C)(C)C)cc2)C(=O)OC(C)(C)C)CC1`, for which the Activity is 35% in assay [1] and 106% in assay [3]. In assay [2], this compound returned a Ki of 18 nM.

As to `COc1cc(N)c(Cl)cc1C(=O)OCCN1CCC(CNC(=O)CCCN(CC#Cc2ccc(C#CCN(CCCC(=O)NCC3CCN(CCOC(=O)c4cc(Cl)c(N)cc4OC)CC3)C(=O)OC(C)(C)C)cc2)C(=O)OC(C)(C)C)CC1`, the Activity in assay [1] was 1%; in assay [3], 115%. For the same compound, the Ki in assay [2] is 25 nM.

Regarding `COc1cc(N)c(Cl)cc1C(=O)OCCN1CCC(CCNC(=O)CCCCCCCCCCC(=O)NCCC2CCN(CCOC(=O)c3cc(Cl)c(N)cc3OC)CC2)CC1`, the Activity in assay [1] came to 6%; in assay [3], 108%. In assay [2], this compound registered a Ki of 9 nM.

Take `COc1cc(N)c(Cl)cc1C(=O)OCCN1CCCCC1`: the Activity in assay [1] was determined as 45%; in assay [3], 101%.

As to `COc1cc(N)c(Cl)cc1C(=O)OCCN1CCC(NC(=O)CCCCCCCCCCNc2nc(NCCCCCCCCCCC(=O)NC3CCN(CCOC(=O)c4cc(Cl)c(N)cc4OC)CC3)nc(NCc3ccccc3)n2)CC1`, the Activity was 12% in assay [1] and 114% in assay [3].

As to `COc1cc(N)c(Cl)cc1C(=O)OCCN1CCC(CNC(=O)CCCN(CCCc2ccc(CCCN(CCCC(=O)NCC3CCN(CCOC(=O)c4cc(Cl)c(N)cc4OC)CC3)C(=O)OC(C)(C)C)cc2)C(=O)OC(C)(C)C)CC1`, the Activity in assay [1] was determined as 9%; in assay [3], 115%. This compound also had an inhibition constant (Ki) in assay [2] of 15 nM.

For the compound `COc1cc(N)c(Cl)cc1C(=O)OCCN1CCC(NC(=O)CCCCCCCCCCNC(=O)C2CCN(CCOC(=O)c3cc(Cl)c(N)cc3OC)CC2)CC1`, the results for the Activity in assay [1] and in assay [3] were 5% and 110%, respectively.
